Assay results: ChEMBL document CHEMBL5036324 (J Med Chem, 2021)
Calls of active or inactive are those of the source. The rule behind the calls is not given here.

Assays:
[1] = molecular target: Nuclear factor NF-kappa-B complex (Homo sapiens) (UniProt Q00653+P19838+Q04206); experiment: Activation of NF-KappaB in HEK-Blue Null2-k cells incubated for 6 to 16 hrs by SEAP reporter gene based assay; type: cell-based; conditions: time 6-16 hrs
In short: (§1)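 HEK293-derived SEAP reporter cells stably expressing the matching human TLR (2, 3, 4, 7, 8 or 9), kept under selection antibiotics. SEAP is driven by an NF-κB/AP-1-inducible promoter. HEK-Blue Null2-k (no TLR7/8) serves as the parental line. Cells were given escalating concentrations of stimuli for 6−16 h, then SEAP was read with HEK-Blue detection at 620 nm.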

[2] = molecular target: Toll-like receptor 3 (Homo sapiens) (UniProt O15455); experiment: Agonist activity at human TLR3 expressed in HEK-Blue hTLR3 cells assessed as activation of NFkappaB incubated for 6 to 16 hrs by SEAP reporter gene based assay; type: cell-based; conditions: time 6-16 hrs; in short: as §1
Chain of Toll-like receptor 3 (Homo sapiens) (O15455 whole entry): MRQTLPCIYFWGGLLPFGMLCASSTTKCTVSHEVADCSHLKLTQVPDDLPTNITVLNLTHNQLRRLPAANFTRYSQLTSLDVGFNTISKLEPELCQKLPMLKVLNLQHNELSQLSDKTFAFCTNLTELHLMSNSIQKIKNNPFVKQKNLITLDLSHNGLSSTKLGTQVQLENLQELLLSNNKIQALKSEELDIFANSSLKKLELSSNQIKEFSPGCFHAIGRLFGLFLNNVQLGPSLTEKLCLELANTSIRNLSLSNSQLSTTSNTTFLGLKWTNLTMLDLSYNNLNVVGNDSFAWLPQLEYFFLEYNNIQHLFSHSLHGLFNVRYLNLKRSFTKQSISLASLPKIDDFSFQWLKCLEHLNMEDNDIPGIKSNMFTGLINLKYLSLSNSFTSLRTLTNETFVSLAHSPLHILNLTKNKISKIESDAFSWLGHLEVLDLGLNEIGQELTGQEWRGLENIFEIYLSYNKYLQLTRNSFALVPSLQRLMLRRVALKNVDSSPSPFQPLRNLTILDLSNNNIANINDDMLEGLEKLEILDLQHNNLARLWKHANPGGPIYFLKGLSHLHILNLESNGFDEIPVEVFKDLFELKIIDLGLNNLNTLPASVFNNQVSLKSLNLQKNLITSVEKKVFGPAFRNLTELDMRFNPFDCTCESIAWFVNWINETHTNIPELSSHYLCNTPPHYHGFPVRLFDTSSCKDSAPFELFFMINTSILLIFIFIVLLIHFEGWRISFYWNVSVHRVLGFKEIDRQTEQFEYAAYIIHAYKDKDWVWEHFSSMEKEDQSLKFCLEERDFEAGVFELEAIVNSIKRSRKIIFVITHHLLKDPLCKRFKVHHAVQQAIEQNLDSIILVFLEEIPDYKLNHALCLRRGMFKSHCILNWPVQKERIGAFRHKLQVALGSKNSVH

[3] = molecular target: T1, Toll-like receptor 8 (Homo sapiens) (UniProt Q9NR97); experiment: Agonist activity at human TLR8 expressed in HEK-Blue hTLR8 cells assessed as activation of NFkappaB incubated for 6 to 16 hrs by SEAP reporter gene based assay; type: cell-based; conditions: filed as agonist, time 6-16 hrs; in short: as §1
T1 sequence (whole entry): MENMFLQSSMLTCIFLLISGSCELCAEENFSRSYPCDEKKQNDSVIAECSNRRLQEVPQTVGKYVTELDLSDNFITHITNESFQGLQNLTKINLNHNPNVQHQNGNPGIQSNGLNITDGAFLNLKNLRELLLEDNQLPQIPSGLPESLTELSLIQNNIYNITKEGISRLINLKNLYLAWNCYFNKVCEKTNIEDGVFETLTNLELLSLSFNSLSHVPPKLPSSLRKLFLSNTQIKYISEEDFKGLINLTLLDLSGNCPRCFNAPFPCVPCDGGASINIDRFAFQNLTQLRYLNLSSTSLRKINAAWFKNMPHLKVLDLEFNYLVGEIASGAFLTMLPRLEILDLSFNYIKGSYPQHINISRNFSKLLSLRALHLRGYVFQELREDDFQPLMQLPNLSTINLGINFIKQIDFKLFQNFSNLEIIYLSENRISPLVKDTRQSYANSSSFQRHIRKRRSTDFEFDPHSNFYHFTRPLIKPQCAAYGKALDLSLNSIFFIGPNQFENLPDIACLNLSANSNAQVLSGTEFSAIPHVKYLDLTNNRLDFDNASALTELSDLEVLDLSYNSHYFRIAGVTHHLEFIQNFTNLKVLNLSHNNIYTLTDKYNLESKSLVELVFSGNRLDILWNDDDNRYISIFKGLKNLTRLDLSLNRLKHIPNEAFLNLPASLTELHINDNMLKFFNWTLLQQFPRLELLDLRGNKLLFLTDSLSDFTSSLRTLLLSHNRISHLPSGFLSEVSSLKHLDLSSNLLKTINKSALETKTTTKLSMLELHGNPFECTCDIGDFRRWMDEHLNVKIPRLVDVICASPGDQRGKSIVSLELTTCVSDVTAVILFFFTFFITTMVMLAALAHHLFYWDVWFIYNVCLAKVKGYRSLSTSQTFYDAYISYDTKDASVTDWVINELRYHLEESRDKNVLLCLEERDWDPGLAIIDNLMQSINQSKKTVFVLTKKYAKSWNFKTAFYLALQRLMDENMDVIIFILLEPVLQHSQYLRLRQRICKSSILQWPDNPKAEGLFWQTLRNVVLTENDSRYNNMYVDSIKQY

[4] = molecular target: TLR7 and TLR8 (Homo sapiens) (UniProt Q9NYK1+Q9NR97); experiment: Agonist activity at human TLR7/8 expressed in human PBMC cells assessed as induction of VEGF secretion incubated for 12 hrs by multiplexed immunoassay; type: cell-based; conditions: filed as agonist
In short: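 Healthy-volunteer PBMCs from a single donor were isolated by Ficoll−Hypaque gradient and plated at 2.0 × 10⁶ cells/mL. They were stimulated for 12 h with escalating compound concentrations. Supernatants were assayed in duplicate on a 41-analyte magnetic bead cytokine/chemokine panel read by Luminex. EC_max is the concentration giving maximal cytokine induction.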

[5] = Acute toxicity in BALB/c mouse assessed as decrease in locomotor activity at 15 to 80 mg/kg, ip administered as single dose; type: organism-based; conditions: in vivo, dose 15-80 mg/kg
[6] = Acute toxicity in BALB/c mouse assessed as body weight loss at 60 mg/kg, ip administered as single dose relative to control; type: organism-based; conditions: in vivo
[7] = molecular target: Toll-like receptor 2 (Homo sapiens) (UniProt O60603); experiment: Agonist activity at human TLR2 expressed in HEK-Blue hTLR2 cells assessed as activation of NFkappaB incubated for 6 to 16 hrs by SEAP reporter gene based assay; type: cell-based; conditions: time 6-16 hrs; in short: as §1
Chain of Toll-like receptor 2 (Homo sapiens) (O60603 whole entry): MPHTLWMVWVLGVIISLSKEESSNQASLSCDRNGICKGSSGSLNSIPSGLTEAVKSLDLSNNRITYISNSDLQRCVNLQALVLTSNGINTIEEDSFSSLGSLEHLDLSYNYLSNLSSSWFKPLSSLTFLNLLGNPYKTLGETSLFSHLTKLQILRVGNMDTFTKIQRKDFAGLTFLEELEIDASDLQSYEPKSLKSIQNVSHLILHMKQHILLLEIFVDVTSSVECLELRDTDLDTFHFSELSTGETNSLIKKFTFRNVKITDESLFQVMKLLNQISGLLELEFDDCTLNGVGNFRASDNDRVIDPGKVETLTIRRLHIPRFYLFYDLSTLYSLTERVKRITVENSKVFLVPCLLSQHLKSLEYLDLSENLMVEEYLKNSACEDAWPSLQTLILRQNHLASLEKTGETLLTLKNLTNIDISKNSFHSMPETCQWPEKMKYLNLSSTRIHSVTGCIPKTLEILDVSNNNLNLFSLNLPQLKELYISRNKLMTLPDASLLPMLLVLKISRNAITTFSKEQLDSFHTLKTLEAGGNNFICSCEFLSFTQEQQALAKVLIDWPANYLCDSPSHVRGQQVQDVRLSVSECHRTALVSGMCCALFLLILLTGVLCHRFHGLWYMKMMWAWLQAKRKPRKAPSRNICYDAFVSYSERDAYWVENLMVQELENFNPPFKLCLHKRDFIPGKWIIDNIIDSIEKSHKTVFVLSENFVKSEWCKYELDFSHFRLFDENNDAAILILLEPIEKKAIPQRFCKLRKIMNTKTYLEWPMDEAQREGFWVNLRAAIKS

Chain of Nuclear factor NF-kappa-B complex (Homo sapiens) (P19838 whole entry, looked up): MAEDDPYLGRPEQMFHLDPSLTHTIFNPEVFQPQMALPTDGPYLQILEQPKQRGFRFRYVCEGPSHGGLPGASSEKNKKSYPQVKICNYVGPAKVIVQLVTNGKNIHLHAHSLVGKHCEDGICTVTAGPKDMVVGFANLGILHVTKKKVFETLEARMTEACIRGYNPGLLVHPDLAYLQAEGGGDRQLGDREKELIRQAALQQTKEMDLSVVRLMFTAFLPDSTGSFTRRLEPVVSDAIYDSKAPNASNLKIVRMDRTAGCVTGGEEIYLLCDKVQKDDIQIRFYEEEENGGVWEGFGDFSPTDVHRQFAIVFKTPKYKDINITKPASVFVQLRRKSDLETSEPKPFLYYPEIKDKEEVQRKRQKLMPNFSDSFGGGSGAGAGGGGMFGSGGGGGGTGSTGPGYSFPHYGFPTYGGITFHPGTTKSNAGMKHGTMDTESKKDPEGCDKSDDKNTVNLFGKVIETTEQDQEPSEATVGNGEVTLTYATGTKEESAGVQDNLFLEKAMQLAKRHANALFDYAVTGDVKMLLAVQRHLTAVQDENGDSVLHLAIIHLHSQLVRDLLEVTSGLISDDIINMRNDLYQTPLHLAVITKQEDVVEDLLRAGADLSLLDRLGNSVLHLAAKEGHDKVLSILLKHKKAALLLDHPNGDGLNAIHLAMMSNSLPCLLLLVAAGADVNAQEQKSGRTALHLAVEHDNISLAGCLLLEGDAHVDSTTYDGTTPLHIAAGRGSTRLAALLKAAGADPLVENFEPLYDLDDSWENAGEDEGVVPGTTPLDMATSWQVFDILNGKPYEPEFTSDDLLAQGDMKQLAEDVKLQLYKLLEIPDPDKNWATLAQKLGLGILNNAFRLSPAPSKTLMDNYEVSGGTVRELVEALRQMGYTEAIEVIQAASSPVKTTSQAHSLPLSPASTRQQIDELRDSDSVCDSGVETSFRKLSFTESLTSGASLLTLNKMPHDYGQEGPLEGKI
Chain of Nuclear factor NF-kappa-B complex (Homo sapiens) (Q00653 whole entry, looked up): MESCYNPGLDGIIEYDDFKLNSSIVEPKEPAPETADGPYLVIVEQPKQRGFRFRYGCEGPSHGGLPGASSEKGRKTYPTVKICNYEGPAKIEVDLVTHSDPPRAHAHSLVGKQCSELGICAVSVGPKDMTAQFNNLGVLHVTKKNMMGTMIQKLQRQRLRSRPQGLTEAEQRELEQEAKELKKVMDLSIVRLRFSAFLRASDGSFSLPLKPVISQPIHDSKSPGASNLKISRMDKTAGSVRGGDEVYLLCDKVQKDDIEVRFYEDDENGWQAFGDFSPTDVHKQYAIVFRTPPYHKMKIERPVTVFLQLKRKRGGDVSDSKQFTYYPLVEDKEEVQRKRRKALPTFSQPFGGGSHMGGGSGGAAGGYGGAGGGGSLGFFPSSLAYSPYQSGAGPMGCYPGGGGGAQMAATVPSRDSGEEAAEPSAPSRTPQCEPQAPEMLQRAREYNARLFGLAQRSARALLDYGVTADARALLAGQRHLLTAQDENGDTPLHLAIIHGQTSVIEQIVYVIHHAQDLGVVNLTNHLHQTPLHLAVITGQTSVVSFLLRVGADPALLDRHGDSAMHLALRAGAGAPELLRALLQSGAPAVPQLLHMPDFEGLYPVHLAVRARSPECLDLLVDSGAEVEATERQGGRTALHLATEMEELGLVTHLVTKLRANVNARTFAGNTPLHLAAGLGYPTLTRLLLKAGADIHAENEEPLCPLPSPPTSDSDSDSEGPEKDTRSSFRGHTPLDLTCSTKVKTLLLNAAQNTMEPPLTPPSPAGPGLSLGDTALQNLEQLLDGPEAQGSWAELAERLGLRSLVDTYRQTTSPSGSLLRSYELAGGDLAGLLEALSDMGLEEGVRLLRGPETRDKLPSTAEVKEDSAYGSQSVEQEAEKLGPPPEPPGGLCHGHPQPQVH
Chain of Nuclear factor NF-kappa-B complex (Homo sapiens) (Q04206 whole entry, looked up): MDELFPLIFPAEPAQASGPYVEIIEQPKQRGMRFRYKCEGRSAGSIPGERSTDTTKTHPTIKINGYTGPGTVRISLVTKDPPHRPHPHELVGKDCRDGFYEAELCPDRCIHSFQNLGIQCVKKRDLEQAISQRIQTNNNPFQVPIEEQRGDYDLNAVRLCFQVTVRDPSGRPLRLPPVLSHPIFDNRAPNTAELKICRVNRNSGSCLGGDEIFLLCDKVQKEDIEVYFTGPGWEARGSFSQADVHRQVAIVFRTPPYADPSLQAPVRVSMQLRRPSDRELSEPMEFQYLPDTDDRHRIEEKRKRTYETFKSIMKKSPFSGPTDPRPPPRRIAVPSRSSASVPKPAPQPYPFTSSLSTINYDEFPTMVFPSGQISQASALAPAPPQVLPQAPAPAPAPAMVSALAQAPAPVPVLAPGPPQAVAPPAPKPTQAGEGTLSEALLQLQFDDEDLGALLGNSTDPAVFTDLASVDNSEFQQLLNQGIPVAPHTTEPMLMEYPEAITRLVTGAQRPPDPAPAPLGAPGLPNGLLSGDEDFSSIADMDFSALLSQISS

| SMILES | Activity [1] | Activity [2] | Activity [3] | Activity [4] | Activity [5] | Activity [6] [%] | Activity [7] |
| --- | --- | --- | --- | --- | --- | --- | --- |
| COCCNc1nc(N)nc2ccc(Cc3ccc(CN(C)C)cc3)nc12 | inactive | inactive | Active | Active | Toxic | 15.3 | inactive |
| CCCCNc1nc(N)nc2ccc(Cc3ccc(CN(C)C)cc3)nc12 | inactive | inactive | Active | Active | Toxic | 17.6 | inactive |
